Compound activity: PubChem, Sanford-Burnham Center for Chemical Genomics
The list is not random: actives were taken first. Their share in the collection is about 1.9%.
Scp1 inh: Scp-1 phosphatase inhibitors, primary screen, biochemical, colorimetric, uHTS; Carboxy-terminal domain RNA polymerase II polypeptide A small phosphatase 1 (Homo …; Recombinant Scp1, phosphopeptide, malachite green phosphate absorbance; inhibition, % at 20 µM; 0.88% of 340,000 active;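 active means inhibition above about 50% at 20 µM, limit read from the data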;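 further: plate controls were DMSO wells with enzyme for no effect and wells lacking enzyme for full effect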
Target sequence (Q9GZU7 76-261 limits assumed): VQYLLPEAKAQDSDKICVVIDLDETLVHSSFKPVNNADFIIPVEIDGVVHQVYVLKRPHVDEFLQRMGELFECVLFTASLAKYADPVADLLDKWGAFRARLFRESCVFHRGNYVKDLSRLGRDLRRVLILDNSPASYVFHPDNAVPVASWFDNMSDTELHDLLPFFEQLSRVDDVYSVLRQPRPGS
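Assay system: SCP-1 catalytic fragment, aa 76-261 | Buffer or medium: Tris acetate buffer pH 5.5 with MgCl2 and Tween-20 | Compound: One concentration, 20 µM, with 1.0% DMSO | Also added: Phospho 17-mer peptide substrate | Signal: Absorbance at 630 nm | Incubation: 45 min enzyme reaction at room temperature | Measure: % inhibition of SCP-1 phosphate liberation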
DNMT1 inh: human DNMT1 methyltransferase inhibitors, primary screen, biochemical, molecular beacon, fluorescence, HinP1I cleavage, uHTS; AID 588458, 2011; inhibition (reported as % activation of signal), % at 10 µM; 0.83% of 360,000 active; DNA (cytosine-5)-methyltransferase 1 (Homo sapiens), P26358; in the data active means inhibition above about 50%
LMPTP inh: LMPTP phosphatase inhibitors, primary screen, biochemical, fluorescence intensity, uHTS | inhibition, % at 20 µM | recombinant LMPTP-A, OMFP fluorogenic substrate | 0.22% of 360,000 active | Low molecular weight phosphotyrosine protein phosphatase (Homo sapiens), P24666;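 active means compounds that cut the enzyme signal by at least half of the control window in the single-dose screen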;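 further: plate controls were DMSO wells with enzyme plus substrate for no effect and substrate without enzyme for full effect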
Target sequence (P24666 whole entry, looked up): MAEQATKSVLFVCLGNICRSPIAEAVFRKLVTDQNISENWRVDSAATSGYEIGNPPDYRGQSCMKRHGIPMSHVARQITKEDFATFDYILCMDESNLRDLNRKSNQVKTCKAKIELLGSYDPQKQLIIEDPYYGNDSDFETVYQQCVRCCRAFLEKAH
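Test system: LMPTP-A, protein tyrosine phosphatase of low molecular weight; Input: 0.625 nM enzyme; Incubation: 50 min dark incubation at room temperature; Signal: endpoint fluorescence intensity from OMFP dephosphorylation; Read-out basis: % inhibition versus control wells.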
STEP block: STEP phosphatase inhibitors, primary screen, biochemical, fluorescence intensity, uHTS. recombinant STEP, OMFP fluorogenic substrate. inhibition, % at 20 µM. 0.25% of 360,000 active. AID 588621, 2011;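 active means inhibition at 20 µM, scaled per plate between control wells, above about 37%, limit read from the data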;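 further: 0% = DMSO with enzyme and substrate and 100% = substrate only without enzyme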
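System: STEP (striatal-enriched tyrosine phosphatase) enzyme, cell-free; medium: Bis-Tris pH 6.0 buffer with DTT, detergent; dosing: 20 µM, 1% DMSO; times: reaction 20 min, ambient temperature; detection: fluorescence, 480/540 nm; read-out basis: normalized % inhibition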
SUMO1 PPI mod: modulators of SUMO1 protein-protein interactions, primary screen, biochemical, uHTS | Small ubiquitin-related modifier 1 (Homo sapiens), P63165 | SUMO1 binding to a labelled peptide, TR-FRET, 1 h | inhibition, % at 20 µM | 0.33% of 360,000 active | AID 602429, 2012; in the data active means inhibition above about 37%
Target sequence (P63165 whole entry, looked up): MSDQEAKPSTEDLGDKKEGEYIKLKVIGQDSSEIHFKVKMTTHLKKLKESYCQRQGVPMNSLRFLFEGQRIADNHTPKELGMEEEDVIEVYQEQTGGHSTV
UBC9 SUMO inh: inhibitors of in vitro SUMOylation cascade, primary screen, biochemical, HTRF, uHTS; SUMO-conjugating enzyme UBC9 (Homo sapiens), P63279; HTRF SUMOylation assay, SAE1/SAE2 + UBC9; inhibition, % at 35 µM; 0.36% of 290,000 active; AID 2006, 2009; in the data active means inhibition above about 50%, passing the limit was not always enough
Target sequence (P63279 whole entry, looked up): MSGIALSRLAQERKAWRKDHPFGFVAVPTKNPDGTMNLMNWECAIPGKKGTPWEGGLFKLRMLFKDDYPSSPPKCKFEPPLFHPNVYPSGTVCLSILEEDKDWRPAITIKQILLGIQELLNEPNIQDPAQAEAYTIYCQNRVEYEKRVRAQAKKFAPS
STEP conf: STEP phosphatase inhibitor hit confirmation, biochemical, fluorescence intensity, single concentration | 32% of 520 active | inhibition, % at 20 µM | recombinant STEP, OMFP fluorogenic substrate | AID 623866, 2012 | shares compounds with STEP block; call rule not given here;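 further: 0% = enzyme with substrate plus DMSO and 100% = substrate without enzyme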
* hit, by the source's call; . = not tested or not shown.

SMILES | Scp1 inh | DNMT1 inh | LMPTP inh | STEP block | SUMO1 PPI mod | UBC9 SUMO inh | STEP conf
CCN(CC)S(=O)(=O)c1ccc2oc(C(=O)NC(C)C)c(C)c2c1 | -3 | 2 | 0 | -1 | 2 | 18 | .
CSc1ccccc1NC(=O)CN(C)C(=O)c1cccc(S(=O)(=O)N(C)C)c1 | 1 | 2 | 4 | 49* | -10 | 4 | 8
CC(C)(C)C(=O)Nc1ccc(C(=O)Nc2cccc(Oc3ccc(C(=O)O)c(C(=O)O)c3)c2)cc1 | 18 | 8 | -1 | 60* | 13 | 14 | 82*
O=C(Nc1ccc2oc(-c3ccncc3)nc2c1)c1ccc(Br)o1 | 16 | 1 | 28 | 67* | 5 | -5 | 3
COc1cc(-c2ccc3oc(-c4ccsc4)cc(=O)c3c2)cc(OC)c1OC | -12 | -9 | 5 | 3 | 8 | . | .
O=C(Nc1ccc2oc(-c3ccncc3)nc2c1)c1ccc2c(c1)OCO2 | 35 | 33 | 67* | 74* | 44* | 24 | 3
c1ccc(OCCNc2nc(NCC3CC3)nc3cc(-c4ccccc4)sc23)cc1 | . | -15 | 5 | 43* | -3 | . | 7
O=C1NC(=Nc2cccnc2)S/C1=C\c1cccc(F)c1 | 10 | -1 | -1 | 57* | -14 | 25 | 6
Cc1nc(N2CCCCC2)c2sc(=S)n(C)c2n1 | -8 | -1 | 3 | 2 | 11 | -3 | .
CCOCCCNC(=S)NC1CC2CCC(C1)N2Cc1ccccc1 (stereo not drawn) | -3 | 0 | 1 | 55* | 2 | 22 | 25
COc1ccc(-c2csc(C(NC(C)=O)c3ccccc3)n2)cn1 (stereo not drawn) | . | 1 | -1 | -2 | 0 | . | .
C/C(=N\NC(=O)c1cccc(S(=O)(=O)N2CCOCC2)c1)c1ccc(OCC(=O)N(C)C)cc1 | -6 | 0 | 0 | -2 | -19 | . | .
COc1ccccc1NC(=O)CCS(=O)(=O)c1ccc2c(c1)NC(=O)C(C)S2 (stereo not drawn) | -9 | 1 | -1 | 62* | 0 | 11 | 1
N/C(=N\OC(=O)c1cccc2ccccc12)c1cccc([N+](=O)[O-])c1 | 49 | 43 | 10 | 62* | -7 | -10 | 24*
O=C(O)c1cccc(NC(=S)NC(NC(=O)c2cccc([N+](=O)[O-])c2)C(Cl)(Cl)Cl)c1 (stereo not drawn) | -8 | -2 | -1 | 63* | 98* | 21 | 8
CC(=O)Oc1ccccc1C(=O)NC(C)CCc1ccccc1 (stereo not drawn) | -7 | 7 | -2 | 3 | -1 | 8 | .
Cc1ccc(NC(=O)CCn2c(=S)oc3ccccc32)cc1F | 25 | 42 | 36 | 48* | 11 | 14 | 38*
COc1ccc(S(=O)(=O)N2CCCCC2)cc1NC(=O)Cc1ccsc1 | -13 | 2 | -1 | 1 | 3 | . | .
C/C(CC(=O)Nc1ccc2c(c1)OCCO2)=N\NC(=O)COc1ccccc1C | 2 | -2 | 0 | 50* | 1 | 15 | 6
Cc1ccc(S(=O)(=O)N2CCN(S(=O)(=O)c3ccccc3Br)CC2)cc1 | 12 | -5 | 2 | -1 | 5 | . | .
COc1ccc(N2C3=C(C(=O)CC(C)(C)C3)C(c3ccccc3OC)C3=C2CC(C)(C)CC3=O)cc1 | -10 | -8 | 1 | 0 | -7 | 16 | .
COCCCNC(=S)NC1CC2CCC(C1)N2Cc1ccccc1 (stereo not drawn) | 1 | 2 | 1 | 3 | 0 | 19 | .
S=c1[nH]nc(-c2cccnc2)n1/N=C/c1ccccc1 | -5 | -1 | 0 | 49* | -2 | 10 | 7
Fc1cnc(Cl)nc1NC1CCCCC1 | -10 | 1 | -2 | 0 | -1 | -4 | .
COc1ccc(C(=O)N/N=C\C(C)=C\c2ccccc2)cc1OC | 7 | -5 | 0 | -2 | -14 | . | .
SMILES | Scp1 inh | DNMT1 inh | LMPTP inh | STEP block | SUMO1 PPI mod | UBC9 SUMO inh | STEP conf
O=C(Nc1ccc(C(=O)N2CCCCC2)cc1)c1cccs1 | -7 | 7 | 2 | 68* | -17 | 5 | 4
O=C(N/N=C/c1cn[nH]c1-c1ccc(Cl)cc1)c1ccc([N+](=O)[O-])cc1 | -5 | -5 | 0 | 2 | -14 | -19 | .
CCN(CC)S(=O)(=O)c1ccc2oc(C(=O)NCc3ccc(C)cc3)c(C)c2c1 | -10 | -5 | 2 | 61* | 2 | 0 | 27
O=C(O)Cc1c[nH]c2ccccc12 | 7 | -1 | 0 | 2 | -1 | . | .
CCOc1ccccc1-c1noc(CCC(=O)NC2CCCCC2)n1 | -1 | -1 | 1 | 92* | -1 | 3 | -1
COc1ccc(-c2csc(NC(C)c3nc4cc(C(F)(F)F)ccc4n3CCOCCO)n2)cc1 (stereo not drawn) | -1 | -19 | 3 | 44* | 1 | . | 15
O=C(O)c1cc(-c2cc3ccccc3o2)nn1-c1ccccc1 | -3 | 6 | 0 | 9 | 0 | 23 | .
COc1ccc(CNC(=O)Nc2ccc3c(c2)c(=O)n(C)n3Cc2cccc(C(F)(F)F)c2)cc1 | . | -3 | 0 | -3 | -3 | . | .
CCN1CCN(C(=S)c2ccc(SC)cc2)CC1 | -13 | 1 | 0 | 67* | -1 | 17 | 6
CS(=O)(=O)N(Cc1ccc(C(=O)NCCSc2ccccn2)cc1)c1ccccc1 | -2 | 3 | 0 | 44* | 3 | 6 | -4
CCOC(=O)c1c(-c2ccccc2)oc2ccc(OC(C)=O)cc12 | -18 | 1 | 1 | 2 | -2 | 17 | .
O=C1CC(NS(=O)(=O)c2ccc(F)cc2)CN1c1ccc2c(c1)OCCO2 (stereo not drawn) | -8 | 0 | 0 | 1 | 5 | . | .
COc1ccc(S(=O)(=O)Nc2noc3ccccc23)cc1 | -8 | 3 | -2 | 84* | 2 | 25 | -11
CC(=O)Nc1ccc(/C=C2\Sc3ccccc3C2=O)cc1 | 0 | 33 | 4 | 43* | 19 | 16 | -1
O=C(Nc1nc2nccc(-c3ccccc3)n2n1)c1ccc(F)cc1 | -3 | 28 | 1 | 52* | 4 | 20 | -1
